Data on one compound can be found in ChEMBL document CHEMBL4376872, “Scaffold Hopping of Natural Product Evodiamine: Discovery of a Novel Antitumor Scaffold with Excellent Potency against Colon Cancer” (J Med Chem, 2020).

For one data set, the system named is MDA-MB-435. As to the kind of experiment: Antiproliferative activity against human MDA-MB-435 cells assessed as reduction in cell viability incubated for 72 hrs by CCK8 assay. It counts as functional, cell-based. The settings on record: MDA-MB-435, 72 h.
The test system of the next data set is PC-3. As to the kind of experiment: Antiproliferative activity against human PC3 cells assessed as reduction in cell viability incubated for 72 hrs by CCK8 assay. The class given is functional, cell-based. Particulars: PC-3, 72 h. In general terms: Tetrazolium dyes change colour on reduction, which living cells bring about.
Data set [1] can be described thus: Antiproliferative activity against human MV-3 cells assessed as reduction in cell viability incubated for 72 hrs by CCK8 assay. The class given is functional, cell-based. Particulars: MV-3, 72 h.
The subject of a further data set is SK-HEP1. Put plainly: Antiproliferative activity against human SKHEP1 cells assessed as reduction in cell viability incubated for 72 hrs by CCK8 assay. The class given is functional, cell-based. Particulars: SK-HEP1, 72 h.
Data set [2] has as its target T1, DNA topoisomerase 1 (Escherichia coli (strain K12)) (UniProt P06612).
T1 sequence (whole entry): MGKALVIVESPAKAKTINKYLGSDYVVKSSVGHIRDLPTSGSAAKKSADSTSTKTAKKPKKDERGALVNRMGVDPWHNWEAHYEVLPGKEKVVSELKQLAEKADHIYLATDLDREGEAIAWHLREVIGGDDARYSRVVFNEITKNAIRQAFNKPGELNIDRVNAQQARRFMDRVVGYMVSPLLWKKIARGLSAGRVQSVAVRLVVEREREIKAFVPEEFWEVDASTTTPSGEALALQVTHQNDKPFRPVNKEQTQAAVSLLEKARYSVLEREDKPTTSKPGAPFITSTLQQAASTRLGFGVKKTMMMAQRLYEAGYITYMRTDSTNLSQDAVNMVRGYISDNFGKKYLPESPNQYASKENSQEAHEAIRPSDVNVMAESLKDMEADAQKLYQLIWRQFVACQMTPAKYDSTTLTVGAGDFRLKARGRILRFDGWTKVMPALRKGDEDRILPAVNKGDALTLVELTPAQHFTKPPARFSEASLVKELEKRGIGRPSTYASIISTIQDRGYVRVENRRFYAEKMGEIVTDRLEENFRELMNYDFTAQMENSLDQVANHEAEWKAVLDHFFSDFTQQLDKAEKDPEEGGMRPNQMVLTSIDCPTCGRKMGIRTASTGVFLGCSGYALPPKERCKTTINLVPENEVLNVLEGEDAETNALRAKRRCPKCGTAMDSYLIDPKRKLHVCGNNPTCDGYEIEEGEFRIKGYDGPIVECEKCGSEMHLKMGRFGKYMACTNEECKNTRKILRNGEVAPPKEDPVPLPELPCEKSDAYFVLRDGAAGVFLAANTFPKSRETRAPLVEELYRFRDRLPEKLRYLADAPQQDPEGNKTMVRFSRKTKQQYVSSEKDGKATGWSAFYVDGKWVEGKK
As to the kind of experiment: Inhibition of Escherichia coli Top1 assessed as decrease in relaxation of supercoiled pBR322 plasmid DNA at 100 uM using supercoiled pBR322 plasmid DNA as substrate incubated for 15 mins by agarose gel electrophoresis analysis.

Data set [3] concerns HCT-116. As to the kind of experiment: Induction of apoptosis in human HCT116 cells at 0.20 uM incubated for 24 hrs by annexin V-FITC and propidium iodide staining based flow cytometry (reference value: 0.86 %). The class given is functional. (In general: In flow cytometry, cells or beads pass a laser one at a time.)
Data set [4] deals with HCT-116. As to the kind of experiment: Cell cycle arrest in human HCT116 cells assessed as accumulation in G1 phase at 12 nM incubated for 24 hrs by propidium iodide staining based flow cytometry (reference value: 45.18 %). It counts as functional.
Data set [5] is described as follows: Toxicity in mouse xenografted with human HCT116 cells assessed as reduction in body weight at 4 mg/kg, ip bid for 21 days administration starting from 10 days after tumor cell implantation measured every 2 or 4 days till the end of the treatment period. The class given is organism-based. Particulars: in vivo. The method in brief: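 Nude mice bearing HCT116 xenografts were given intraperitoneal doses on 21 consecutive days, with n = 6 per group including an untreated control group. Body weight was recorded to assess toxicity. Data are mean ± SEM, compared with the control group by Student's t test.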

A short description of data set [6]: Aqueous solubility of compound at pH 7.4. The class given is physicochemical.
For data set [7], the target named is Tyrosine-protein phosphatase non-receptor type 11 (Homo sapiens) (UniProt Q06124). Put plainly: Inhibition of SHP2 (unknown origin) using DiFMUP as substrate at 5 uM incubated for 30 mins by fluorescence based analysis.
The target in data set [8] is CDK9/cyclin T1 (Homo sapiens) (UniProt O60563+P50750). Put plainly: Inhibition of CDK9/Cyclin T1 (unknown origin) using PDKtide as substrate at 5 uM incubated for 40 mins in presence of 10 uM ATP by kinase-Glo luminescence assay relative to control. The class given is protein-complex assay. (Kinase-Glo reads ATP consumption through a luciferase reaction.)
For data set [9], the target named is Matrix metalloproteinase-9 (Homo sapiens) (UniProt P14780). Put plainly: Inhibition of MMP9 (unknown origin) using Mca-PLGLDpaAR as substrate at 5 uM preincubated with enzyme for 2 hrs followed by incubation with substrate for 15 mins by fluorescence based analysis relative to control.
For data set [10], the system named is Tyrosine-protein kinase ABL1 (Homo sapiens), P00519 [T315I]. As to the kind of experiment: Inhibition of Abl T315I mutant (unknown origin) using Abltide as substrate at 5 uM incubated for 40 mins in presence of 10 uM ATP by kiase-Glo luminescence assay relative to control.
Data set [11] addresses Serine/threonine-protein kinase PLK1 (Homo sapiens) (UniProt P53350). Put plainly: Inhibition of PLK1 (unknown origin) using PLK1 peptide as substrate at 5 uM incubated for 40 mins in presence of 10 uM ATP by kiase-Glo luminescence assay relative to control.
In data set [12] the target is Lysine-specific demethylase 4A (Homo sapiens) (UniProt O75164). Put plainly: Inhibition of JMJD2A (unknown origin) using biotinylated histone H3 peptide as substrate at 5 uM incubated for 60 mins by AlphaScreen assay relative to control.
For data set [13], the target named is Focal adhesion kinase 1 (Homo sapiens) (UniProt Q05397). Put plainly: Inhibition of FAK (unknown origin) using poly (Glu, Tyr) as substrate at 5 uM incubated for 40 mins in presence of 10 uM ATP by kiase-Glo luminescence assay relative to control.

As usually defined, the pIC50 is the IC50 on a negative log10 scale, so that one unit is a factor of ten. By inhibition is commonly meant how much of the control response was suppressed. The solubility is the concentration that dissolves in the medium under given conditions. Low values mean little dissolved substance, high ones much dissolved substance.

pIC50: −log10 of the molar value. Converted amounts (≈) assume the structure as drawn. The source made the active and inactive calls. The rule behind the calls is not given here.

Matrix metalloproteinase-9 (Homo sapiens), sequence (P14780 whole entry): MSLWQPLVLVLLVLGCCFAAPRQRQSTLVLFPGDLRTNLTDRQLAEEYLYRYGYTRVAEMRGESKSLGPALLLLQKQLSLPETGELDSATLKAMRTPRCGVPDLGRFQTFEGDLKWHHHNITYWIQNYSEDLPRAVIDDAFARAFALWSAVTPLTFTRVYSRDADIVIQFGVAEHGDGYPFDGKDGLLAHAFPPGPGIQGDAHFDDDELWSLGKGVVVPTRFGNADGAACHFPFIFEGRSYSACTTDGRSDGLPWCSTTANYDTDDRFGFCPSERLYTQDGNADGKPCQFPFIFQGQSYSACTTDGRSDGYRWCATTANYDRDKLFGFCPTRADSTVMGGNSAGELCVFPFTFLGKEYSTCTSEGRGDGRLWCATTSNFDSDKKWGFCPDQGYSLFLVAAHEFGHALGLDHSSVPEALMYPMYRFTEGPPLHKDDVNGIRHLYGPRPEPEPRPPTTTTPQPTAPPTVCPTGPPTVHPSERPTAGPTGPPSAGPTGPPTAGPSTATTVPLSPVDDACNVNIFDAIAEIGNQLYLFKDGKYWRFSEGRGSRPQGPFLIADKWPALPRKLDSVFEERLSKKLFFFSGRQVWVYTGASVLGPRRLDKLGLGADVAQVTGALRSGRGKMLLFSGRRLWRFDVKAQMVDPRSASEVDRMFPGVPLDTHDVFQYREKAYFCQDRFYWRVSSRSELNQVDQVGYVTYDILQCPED
Tyrosine-protein phosphatase non-receptor type 11 (Homo sapiens), sequence (Q06124 whole entry): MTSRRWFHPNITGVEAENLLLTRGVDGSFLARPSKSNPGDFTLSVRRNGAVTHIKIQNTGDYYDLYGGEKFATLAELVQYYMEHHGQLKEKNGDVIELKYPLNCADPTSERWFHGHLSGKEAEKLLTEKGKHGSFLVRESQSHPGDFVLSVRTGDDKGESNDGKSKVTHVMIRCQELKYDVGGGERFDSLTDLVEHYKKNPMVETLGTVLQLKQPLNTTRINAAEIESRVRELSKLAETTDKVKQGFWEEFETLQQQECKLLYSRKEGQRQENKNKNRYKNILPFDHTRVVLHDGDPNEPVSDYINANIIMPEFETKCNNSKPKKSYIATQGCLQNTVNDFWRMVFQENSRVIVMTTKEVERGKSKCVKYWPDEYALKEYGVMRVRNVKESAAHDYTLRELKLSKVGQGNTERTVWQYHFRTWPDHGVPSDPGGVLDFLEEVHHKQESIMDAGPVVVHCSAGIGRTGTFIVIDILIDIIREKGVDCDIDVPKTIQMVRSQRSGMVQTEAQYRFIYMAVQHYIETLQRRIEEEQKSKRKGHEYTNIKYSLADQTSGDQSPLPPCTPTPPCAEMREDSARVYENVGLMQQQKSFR
Lysine-specific demethylase 4A (Homo sapiens), sequence (O75164 whole entry): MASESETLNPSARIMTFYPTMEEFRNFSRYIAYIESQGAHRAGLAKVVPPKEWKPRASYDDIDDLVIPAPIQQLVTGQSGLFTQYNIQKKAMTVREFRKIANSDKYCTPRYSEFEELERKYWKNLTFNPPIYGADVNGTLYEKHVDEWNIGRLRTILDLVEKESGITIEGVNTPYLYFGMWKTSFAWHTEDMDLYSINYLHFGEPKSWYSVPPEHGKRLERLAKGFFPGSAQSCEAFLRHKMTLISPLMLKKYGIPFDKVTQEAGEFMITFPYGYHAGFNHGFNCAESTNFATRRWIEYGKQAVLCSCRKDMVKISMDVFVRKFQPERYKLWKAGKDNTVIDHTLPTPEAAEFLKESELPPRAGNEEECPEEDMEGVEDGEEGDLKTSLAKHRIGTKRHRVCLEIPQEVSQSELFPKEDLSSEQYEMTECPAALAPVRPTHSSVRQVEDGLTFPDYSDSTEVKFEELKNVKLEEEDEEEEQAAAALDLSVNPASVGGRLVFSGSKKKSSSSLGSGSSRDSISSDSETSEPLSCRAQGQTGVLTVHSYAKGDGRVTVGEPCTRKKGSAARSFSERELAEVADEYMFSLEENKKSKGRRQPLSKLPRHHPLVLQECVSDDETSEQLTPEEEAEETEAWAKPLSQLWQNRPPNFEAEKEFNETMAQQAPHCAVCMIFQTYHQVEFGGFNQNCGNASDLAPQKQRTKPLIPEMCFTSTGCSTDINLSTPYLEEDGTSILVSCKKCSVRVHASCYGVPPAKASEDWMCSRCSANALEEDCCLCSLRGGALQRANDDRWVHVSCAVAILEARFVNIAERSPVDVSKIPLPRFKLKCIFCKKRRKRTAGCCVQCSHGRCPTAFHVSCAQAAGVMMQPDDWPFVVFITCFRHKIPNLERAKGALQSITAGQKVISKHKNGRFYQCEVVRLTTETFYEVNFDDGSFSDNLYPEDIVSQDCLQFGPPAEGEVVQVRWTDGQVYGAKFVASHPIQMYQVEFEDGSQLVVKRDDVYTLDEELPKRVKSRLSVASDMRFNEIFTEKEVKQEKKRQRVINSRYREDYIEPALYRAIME
Focal adhesion kinase 1 (Homo sapiens), sequence (Q05397 2-1052 limits assumed): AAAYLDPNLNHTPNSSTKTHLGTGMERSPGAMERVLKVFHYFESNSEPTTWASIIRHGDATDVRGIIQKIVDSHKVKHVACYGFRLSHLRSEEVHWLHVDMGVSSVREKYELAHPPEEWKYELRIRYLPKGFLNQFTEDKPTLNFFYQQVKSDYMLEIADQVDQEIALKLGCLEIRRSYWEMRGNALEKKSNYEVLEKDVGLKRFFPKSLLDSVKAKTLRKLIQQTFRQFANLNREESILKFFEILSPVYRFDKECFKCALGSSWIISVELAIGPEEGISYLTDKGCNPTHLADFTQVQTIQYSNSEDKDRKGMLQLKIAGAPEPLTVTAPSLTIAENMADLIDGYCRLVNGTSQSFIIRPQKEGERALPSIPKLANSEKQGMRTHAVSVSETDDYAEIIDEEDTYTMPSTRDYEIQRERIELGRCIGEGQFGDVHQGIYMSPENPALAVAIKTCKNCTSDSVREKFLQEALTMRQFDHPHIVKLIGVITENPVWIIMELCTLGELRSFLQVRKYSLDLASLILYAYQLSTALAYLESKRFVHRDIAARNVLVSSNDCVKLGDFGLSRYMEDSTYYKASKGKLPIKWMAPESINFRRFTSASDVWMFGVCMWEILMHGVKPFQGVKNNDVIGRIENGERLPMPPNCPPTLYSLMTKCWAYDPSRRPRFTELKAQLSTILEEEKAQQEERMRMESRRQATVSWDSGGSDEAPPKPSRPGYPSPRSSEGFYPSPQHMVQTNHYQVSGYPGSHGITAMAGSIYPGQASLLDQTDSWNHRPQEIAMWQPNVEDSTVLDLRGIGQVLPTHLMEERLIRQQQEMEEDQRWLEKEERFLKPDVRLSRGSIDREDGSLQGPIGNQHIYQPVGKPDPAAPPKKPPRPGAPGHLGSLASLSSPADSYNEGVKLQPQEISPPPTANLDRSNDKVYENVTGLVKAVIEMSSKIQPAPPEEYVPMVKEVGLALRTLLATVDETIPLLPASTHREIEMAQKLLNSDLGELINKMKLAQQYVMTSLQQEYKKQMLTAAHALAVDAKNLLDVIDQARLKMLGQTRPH
Serine/threonine-protein kinase PLK1 (Homo sapiens), sequence (P53350 whole entry): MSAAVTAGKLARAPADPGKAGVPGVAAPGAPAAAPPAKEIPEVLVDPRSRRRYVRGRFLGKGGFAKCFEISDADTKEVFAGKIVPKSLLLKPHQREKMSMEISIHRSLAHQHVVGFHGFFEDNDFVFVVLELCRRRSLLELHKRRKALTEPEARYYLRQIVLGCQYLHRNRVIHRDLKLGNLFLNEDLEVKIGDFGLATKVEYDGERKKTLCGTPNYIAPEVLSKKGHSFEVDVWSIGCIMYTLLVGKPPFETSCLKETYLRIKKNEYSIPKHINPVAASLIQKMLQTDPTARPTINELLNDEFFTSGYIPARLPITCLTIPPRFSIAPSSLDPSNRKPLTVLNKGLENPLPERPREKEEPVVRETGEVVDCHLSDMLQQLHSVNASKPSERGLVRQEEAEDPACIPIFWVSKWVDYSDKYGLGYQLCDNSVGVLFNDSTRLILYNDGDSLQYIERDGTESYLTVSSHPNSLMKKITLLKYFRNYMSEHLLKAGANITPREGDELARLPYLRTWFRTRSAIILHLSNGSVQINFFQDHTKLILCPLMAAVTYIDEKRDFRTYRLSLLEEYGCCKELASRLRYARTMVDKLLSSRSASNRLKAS

As for `COc1ccc2c(c1)cc1n2CCN2C(=O)c3cc(F)ccc3N(C)C12` (stereo unspecified), the negative-log IC50 (pIC50) is 6.00 in the data set with MDA-MB-435, 6.52 with PC-3, 6.40 in data set [1] and 5.89 with SK-HEP1. Also, the inhibition result in data set [2] is “Active”. For the same compound, the Activity in the data set with HCT-116 [3] is listed as 45.97%; in the data set with HCT-116 [4] it was 24.07%; in [5], “Non-Toxic”. This compound showed a solubility in data set [6] of 1.5 µg/mL (≈ 4.27 µM). Further, the inhibition in data set [7], in data set [8], in data set [9], in [10], in data set [11] and in data set [12] was less than 20% in each case. Besides, the inhibition in [13] was less than 20%.
